Consider six compounds from publication PMC6703927 (ACS chemical neuroscience, 2019).

Test [1] concerns the target T1, DAT (Rattus norvegicus, UniProt P23977). As to the kind of experiment: Synaptosomal dopamine uptake assay, striatal synaptosomes. The format is biochemical.
The test system of another test is DAT W84L. Conditions: cited from earlier work.
In a further test the test system is hDAT Y156F. Conditions: cited from earlier work.
Another test deals with WT-DAT (Homo sapiens, UniProt Q01959). As to the kind of experiment: DA uptake inhibition assay, transfected COS-7 cells. The format is cell-based. Conditions: read-out: IC50 DA uptake inhibition; WT-DAT transfected COS-7 cells.
Chain of WT-DAT (Q01959 whole entry): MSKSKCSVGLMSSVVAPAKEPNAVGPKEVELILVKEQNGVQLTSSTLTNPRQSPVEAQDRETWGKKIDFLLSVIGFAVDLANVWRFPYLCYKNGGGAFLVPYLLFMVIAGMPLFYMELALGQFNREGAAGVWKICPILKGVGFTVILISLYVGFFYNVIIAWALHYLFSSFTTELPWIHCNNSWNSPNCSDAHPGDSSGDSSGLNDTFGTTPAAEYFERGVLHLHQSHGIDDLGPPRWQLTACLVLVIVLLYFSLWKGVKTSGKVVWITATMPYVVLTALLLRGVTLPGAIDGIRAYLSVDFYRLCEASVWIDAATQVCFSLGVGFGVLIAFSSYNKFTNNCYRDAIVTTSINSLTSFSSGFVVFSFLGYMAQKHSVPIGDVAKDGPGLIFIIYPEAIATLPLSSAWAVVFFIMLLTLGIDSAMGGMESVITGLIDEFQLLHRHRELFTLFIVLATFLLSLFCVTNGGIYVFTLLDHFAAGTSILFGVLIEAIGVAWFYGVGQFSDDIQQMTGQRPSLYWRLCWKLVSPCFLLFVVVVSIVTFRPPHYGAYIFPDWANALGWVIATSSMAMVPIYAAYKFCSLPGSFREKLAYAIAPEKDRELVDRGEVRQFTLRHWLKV
Test [2] relates to DAT-XC/T316C. Put plainly: SCAM MTSEA-biotin biotinylation, HEK-293 cells. The format is cell-based, human. In short, it runs like this: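 HEK-293 cells (Lipojet transfection) expressed HA-tagged DAT-XC/T316C. […] Streptavidin-purified biotinylated DAT was immunoblotted with anti-HA, normalized to total DAT in unpurified lysate, then to the untreated band. Eight independent experiments were run.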

Test [3] has as its system DAT-XC/A372C. As to the kind of experiment: SCAM MTSEA-biotin biotinylation, HEK-293 cells. The format is cell-based, human.
The test system of the next test is wild type DAT. Put plainly: [3H]-DA uptake kinetic assay, transiently transfected COS-7 cells. The format is cell-based, human. The conditions noted are these: for Vmax of dopamine uptake: vehicle 71.5 ± 6.12. The method in brief:
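WT human DAT was transiently expressed in COS-7 cells (TransIT-LT1). [3H]-dopamine saturation uptake was run with vehicle, 1 μM or 5 μM test compound. Vmax and Km were obtained from a Michaelis-Menten nonlinear regression fit. Figure data and kinetic constants are averaged over four independent experiments.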

The target of the next test is hSERT (Homo sapiens, UniProt P31645). In kind it is cell-based. Conditions: hDAT vs SERT. In short, it runs like this: (§1)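 MDCK cells stably expressing hDAT, hNET or hSERT were kept in DMEM with 10% FBS, pen/strep and blasticidin (5 μg/mL) at 37 °C, 5% CO2. Radiolabeled neurotransmitter uptake ([3H]-DA, [3H]serotonin) was measured against test compound dose. Results were normalized to percent of the highest response, and IC50 was fitted by nonlinear regression from three independent experiments.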
Chain of hSERT (P31645 whole entry): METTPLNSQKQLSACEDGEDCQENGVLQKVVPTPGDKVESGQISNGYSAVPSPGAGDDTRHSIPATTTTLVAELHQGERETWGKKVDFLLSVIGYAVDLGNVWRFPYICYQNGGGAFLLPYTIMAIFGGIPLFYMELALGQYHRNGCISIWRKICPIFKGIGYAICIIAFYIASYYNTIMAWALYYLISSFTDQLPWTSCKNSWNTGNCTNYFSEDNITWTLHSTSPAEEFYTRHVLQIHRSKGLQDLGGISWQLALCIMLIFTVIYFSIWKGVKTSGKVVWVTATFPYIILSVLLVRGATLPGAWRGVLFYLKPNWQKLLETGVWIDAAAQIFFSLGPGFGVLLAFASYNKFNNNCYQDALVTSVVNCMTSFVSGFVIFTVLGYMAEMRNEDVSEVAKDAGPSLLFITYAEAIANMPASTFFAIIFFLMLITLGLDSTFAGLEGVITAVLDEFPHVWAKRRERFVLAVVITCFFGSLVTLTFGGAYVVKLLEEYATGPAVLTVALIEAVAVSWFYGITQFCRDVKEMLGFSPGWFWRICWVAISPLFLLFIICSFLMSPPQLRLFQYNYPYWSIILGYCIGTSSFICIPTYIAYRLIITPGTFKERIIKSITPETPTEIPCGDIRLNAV

For test [4], the target named is T1, DAT. Put plainly: Ex vivo slice fast scan cyclic voltammetry, Nucleus accumbens. Conditions: 50 μM KM822, NAc slices. In short, it runs like this: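 Rats were anesthetized with 2.5% isoflurane for 3 min and decapitated, and coronal NAc slices were cut into oxygenated ACSF (pH 7.4). After 30 min recovery at room temperature, slices were recorded at 32 °C by carbon-fiber microelectrode. Single pulses (400 μA, 4 ms, monophasic) were given every 3 min until baseline stabilized over three stimulations.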

Test [5] has as its target T2, DAT-XC/W84C (Homo sapiens, UniProt Q01959, C306A/W84C).
T2 sequence (Q01959 1-620 W84C/C306A): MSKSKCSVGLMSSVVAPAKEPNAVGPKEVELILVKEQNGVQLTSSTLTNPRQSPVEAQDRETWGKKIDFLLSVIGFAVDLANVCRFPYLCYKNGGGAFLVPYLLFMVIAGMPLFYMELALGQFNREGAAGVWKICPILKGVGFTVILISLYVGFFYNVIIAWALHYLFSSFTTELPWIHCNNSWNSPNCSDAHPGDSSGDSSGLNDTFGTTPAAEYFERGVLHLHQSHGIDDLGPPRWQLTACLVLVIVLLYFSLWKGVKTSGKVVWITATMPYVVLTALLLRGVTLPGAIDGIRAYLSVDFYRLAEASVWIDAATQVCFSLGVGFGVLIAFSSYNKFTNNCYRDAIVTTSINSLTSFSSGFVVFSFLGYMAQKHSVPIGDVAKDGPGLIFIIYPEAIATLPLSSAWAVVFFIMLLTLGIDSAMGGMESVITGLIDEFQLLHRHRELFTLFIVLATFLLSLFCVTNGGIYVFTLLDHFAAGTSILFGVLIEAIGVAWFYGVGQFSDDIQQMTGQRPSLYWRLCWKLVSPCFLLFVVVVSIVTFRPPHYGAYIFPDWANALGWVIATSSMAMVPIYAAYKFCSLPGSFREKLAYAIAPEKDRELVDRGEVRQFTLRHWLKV
As to the kind of experiment: DA uptake dose-response inhibition assay, transiently expressed DAT mutant. Conditions: W84C vs DAT-XC. The format is cell-based. In short, it runs like this: (§2)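 Mutants were made by site-directed mutagenesis. Single mutants used human WT DAT as background, and double cysteine mutants used C306A-DAT (DAT-XC). DA uptake dose-response gave IC50s from three or more independent experiments. Cysteine mutant IC50s were compared with DAT-XC, and D476 mutant IC50s with DAT-WT, by paired Student's t test.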

In the next test the target is hNET (Homo sapiens, UniProt P23975). In kind it is cell-based. Conditions: hDAT vs hNET. The method in brief: as §1
Chain of hNET (P23975 whole entry): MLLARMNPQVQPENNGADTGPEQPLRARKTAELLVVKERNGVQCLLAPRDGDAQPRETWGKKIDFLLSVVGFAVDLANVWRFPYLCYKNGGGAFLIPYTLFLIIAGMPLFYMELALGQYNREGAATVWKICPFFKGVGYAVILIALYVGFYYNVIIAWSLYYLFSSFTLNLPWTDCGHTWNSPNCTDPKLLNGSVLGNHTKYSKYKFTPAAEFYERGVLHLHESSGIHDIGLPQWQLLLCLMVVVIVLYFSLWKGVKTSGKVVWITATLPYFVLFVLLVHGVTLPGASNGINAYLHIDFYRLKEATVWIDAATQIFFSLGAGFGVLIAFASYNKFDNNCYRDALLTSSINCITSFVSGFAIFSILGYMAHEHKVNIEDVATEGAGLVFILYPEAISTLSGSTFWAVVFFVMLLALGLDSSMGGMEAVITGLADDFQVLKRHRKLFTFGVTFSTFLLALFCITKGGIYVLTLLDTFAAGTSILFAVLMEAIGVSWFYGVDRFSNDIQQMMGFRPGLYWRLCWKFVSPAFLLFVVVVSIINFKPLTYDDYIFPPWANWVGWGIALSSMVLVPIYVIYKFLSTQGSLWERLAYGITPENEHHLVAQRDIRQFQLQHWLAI
For test [6], the system named is DAT cysteine mutant T473C. As to the kind of experiment: SCAM MTSEA-biotin biotinylation, HEK-293 cells. The format is cell-based, human. Conditions: 20 μM KM822 coincubation. In short, it runs like this: (§3)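 SCAM used HEK-293 cells (Lipojet transfection) expressing N-terminally HA-tagged cysteine mutants on the C306A background. Cells were incubated with test compound (20 μM) before MTSEA-biotin labeling. Biotinylated DAT was pulled down on streptavidin beads and immunoblotted with anti-HA antibody. It was normalized to total DAT from unpurified lysates, then to the untreated band.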

The test system of another test is DAT mutant D385C. As to the kind of experiment: DA uptake dose-response inhibition assay, transiently expressed DAT mutant. In kind it is cell-based, human. Conditions: D385C vs DAT-XC. In short, it runs like this: as §2
For test [7], the system named is DAT cysteine mutant R544C. As to the kind of experiment: SCAM MTSEA-biotin biotinylation, HEK-293 cells. Conditions: 20 μM KM822 coincubation. The format is cell-based, human. The method in brief:
as §3

In another test the target is Y156F-DAT (Homo sapiens, UniProt Q01959, Y156F). As to the kind of experiment: DA uptake inhibition assay, transfected COS-7 cells. In kind it is cell-based. The method in brief:
(§4)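 COS-7 cells (DMEM, 10% FBS, pen/strep, 37 °C, 5% CO2) were transiently transfected with WT or mutant human DAT using TransIT-LT1. Dopamine uptake was measured across a dose-response of test compound. Responses were normalized, and IC50 was obtained by nonlinear regression. Means and SEM come from three independent experiments, with the mutant compared against WT-DAT.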

Test [8] deals with T2, DAT-XC/W84C. Put plainly: SCAM MTSEA-biotin biotinylation, HEK-293 cells. In kind it is cell-based.
The next test concerns DAT mutant D476N. Put plainly: DA uptake dose-response inhibition assay, transiently expressed DAT mutant. The format is cell-based, human. The conditions noted are these: D476N vs DAT-WT. The method in brief: as §2
Another test addresses Y335A-DAT (Homo sapiens, UniProt Q01959, Y335A). As to the kind of experiment: DA uptake inhibition assay, transfected COS-7 cells. The format is cell-based. The method in brief:
as §4

The subject of test [9] is DAT cysteine mutant D385C. As to the kind of experiment: SCAM MTSEA-biotin biotinylation, HEK-293 cells. The conditions noted are these: 20 μM KM822 coincubation. The format is cell-based, human. In short, it runs like this: as §3
The subject of test [10] is DAT-XC/T316C. The conditions noted are these: DAT-XC/T316C in the presence of cocaine; cited from earlier work.
In test [11] the test system is DAT-XC/A372C. Conditions: DAT-XC/A372C treated with cocaine; cited from earlier work.
Another test relates to DAT Y335A. Conditions: cited from earlier work.

As a reminder, the IC50 is the point on the concentration scale where inhibition reaches its midpoint.

T1 sequence (P23977 whole entry): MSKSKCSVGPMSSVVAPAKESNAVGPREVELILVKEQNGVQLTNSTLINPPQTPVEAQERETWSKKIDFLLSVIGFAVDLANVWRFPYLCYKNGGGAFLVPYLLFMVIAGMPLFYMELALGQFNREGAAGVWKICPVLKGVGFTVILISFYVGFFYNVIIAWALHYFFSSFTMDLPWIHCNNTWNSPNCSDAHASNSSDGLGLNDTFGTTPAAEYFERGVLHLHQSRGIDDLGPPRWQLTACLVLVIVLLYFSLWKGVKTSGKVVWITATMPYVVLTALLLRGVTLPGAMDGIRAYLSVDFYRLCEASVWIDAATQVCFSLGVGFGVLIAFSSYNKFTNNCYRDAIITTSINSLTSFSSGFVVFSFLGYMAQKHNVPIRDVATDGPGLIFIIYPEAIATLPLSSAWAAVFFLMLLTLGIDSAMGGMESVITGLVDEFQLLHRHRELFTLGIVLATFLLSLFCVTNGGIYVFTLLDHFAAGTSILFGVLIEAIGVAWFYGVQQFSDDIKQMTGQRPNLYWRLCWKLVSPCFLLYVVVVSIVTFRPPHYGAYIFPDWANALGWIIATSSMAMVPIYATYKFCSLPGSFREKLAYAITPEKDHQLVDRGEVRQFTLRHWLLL
Chain of Y156F-DAT (Q01959 whole entry Y156F): as the sequence (Q01959 whole entry) above, with Y156F counted along it
Chain of Y335A-DAT (Q01959 whole entry Y335A): as the sequence (Q01959 whole entry) above, with Y335A counted along it

For the compound `Fc1ccc(C(OCCN2CCN(CCCc3ccccc3)CC2)c2ccc(F)cc2)cc1` [GBR12909], at DAT [1] (1 μM GBR12909), the “total DA uptake in striatal synaptosomes” value is given as “significantly blocked”. The “change of apparent potency in W84 to leucine mutant” value (“change of apparent potency in W84” for short) in the test on DAT W84L is recorded as “decrease in apparent potency”.
Turning to `CCCCN1[C@@H]2CC[C@H]1CC(OC(c1ccc(F)cc1)c1ccc(F)cc1)C2` (some centres unmarked) [JHW-007], in the test with hDAT Y156F, the “potency change by Y156F mutation” value is listed as “significantly reduced”.
As for `CCc1ccc2[nH]c3nc(SCCNS(=O)(=O)c4ccc(NC(C)=O)cc4)nnc3c2c1` [KM822], the IC50 on WT-DAT was 3.8 ± 0.88 µM; on Y156F-DAT (read-out: IC50 DA uptake inhibition, Y156F-DAT transfected COS-7 cells), 3.3 ± 0.45 µM; at Y335A-DAT (read-out: IC50 DA uptake inhibition, Y335A-DAT transfected COS-7 cells) it was 12.8 ± 1.4 µM. Besides, the “effect on MTSEA-biotin labeling” value is “increased” with DAT-XC/T316C [2] (20 μM KM822) and “no significant change” in the test on DAT-XC/A372C [3] (20 μM KM822). In addition, the results for the “Vmax of dopamine uptake” value in the test on wild type DAT (in the presence of 1 μM KM822) and in the test on wild type DAT (in the presence of 5 μM KM822) were 65.8 ± 8.71 μmol/min/well and 57.9 ± 4.15 μmol/min/well, respectively. Moreover, the “manner of dopamine uptake inhibition” value with wild type DAT (uptake kinetics) is given as “noncompetitive”. At hSERT, the “potency for hDAT transport inhibition higher than for SERT” value was 50 folds. Also, the “effect on stimulated DA release / cocaine-induced changes in DA release” value at DAT [4] was “did not affect”. Further, the “effect on cocaine-induced inhibition of DA uptake (app Km)” value at DAT [4] (cumulative cocaine, significant at 30 μM cocaine) is “significantly reduced”. Also, the “change of potency in mutant” value at DAT-XC/W84C [5] is given as “increase in potency”. Further, at hNET, the “potency for hDAT transport inhibition higher than for hNET” value came out at 30 folds. The “effect on MTSEA-biotin biotinylation” value is on record as “no effect” in test [6], “no effect” in test [7], “significantly decreased” at DAT-XC/W84C [8] (20 μM KM822 coincubation) and “no effect” in test [9]. Moreover, the “change of apparent potency in mutant” value with DAT mutant D385C and in the test with DAT mutant D476N was “lowered” each time. Also, at Y156F-DAT (COS-7 cells), the “potency in Y156F-DAT mutant as compared to WT-DAT” value is reported as “unchanged”. For the same compound, on Y335A-DAT (COS-7 cells), the “potency reduction in Y335A mutant vs WT-DAT” value is on record as 3 fold.
With `NC(=O)C[S@+]([O-])C(c1ccccc1)c1ccccc1` [S-modafinil], the “potency change by Y156F mutation” value in the test with hDAT Y156F is reported as “significantly reduced”.
Consider `CN1[C@@H]2CC[C@H]1C[C@@H](OC(c1ccccc1)c1ccccc1)C2` [benztropine], for which, in the test with DAT W84L, the “change of apparent potency in W84” value is recorded as “decrease in apparent potency”.
For `COC(=O)[C@H]1[C@@H](OC(=O)c2ccccc2)C[C@@H]2CC[C@H]1N2C` [cocaine], the results for the “effect on MTSEA-biotin labeling” value with DAT-XC/T316C [2] (100 μM cocaine), in the test on DAT-XC/A372C [3] (100 μM cocaine) and on DAT-XC/W84C [8] (100 μM cocaine coincubation) were “increased labeling”, “no change in labeling” and “not affected”, respectively. The figures for the “labeling with a maleimide-based biotin molecule” value in the test with DAT-XC/T316C [10] and in the test on DAT-XC/A372C [11] were “increased labeling” and “no change in labeling”, respectively. Further, the “total DA uptake in striatal synaptosomes” value at DAT [1] (100 μM cocaine) is given as “significantly blocked”. Besides, the “change of apparent potency in W84” value in the test on DAT W84L was “increased apparent potency”. The “potency change by Y335A mutation” value in the test with DAT Y335A was “markedly impairs”. Besides, the “binding affinity change by Y156F mutation” value with hDAT Y156F is recorded as “unaffected”.
